{"source": "paper PMC3224645", "about": "(Purinergic Signalling, 2011)", "key": {"[1]": {"test_system": "breast cancer cell lines lacking A3R mRNA", "conditions": "concentrations between 10 and 100 μM (500 μM for adenosine); cited from earlier work"}, "[2]": {"conditions": "phase I clinical studies; cited from earlier work"}, "[3]": {"test_system": "N1S1 (rat hepatocellular carcinoma) cells", "assay": "[3H]-thymidine incorporation proliferation assay, N1S1", "format": "cell-based", "summary_of_the_method": "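N1S1 rat hepatoma cells, not serum-starved, were assayed in growth medium (RPMI 1640, 10% FBS, 2 mM L-glutamine, penicillin/streptomycin) at 1.5 × 10^4 cells/ml. […] Assays ran 24 h, or 48 h for experiments with EHNA (10 μM). [3H]-thymidine (1 μCi) was pulsed for the last 18 h, then cells were harvested and scintillation-counted.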"}, "hA3R [4]": {"target": "T1, hA3R (Homo sapiens, UniProt P0DMS8)", "T1 sequence (P0DMS8 1-318)": "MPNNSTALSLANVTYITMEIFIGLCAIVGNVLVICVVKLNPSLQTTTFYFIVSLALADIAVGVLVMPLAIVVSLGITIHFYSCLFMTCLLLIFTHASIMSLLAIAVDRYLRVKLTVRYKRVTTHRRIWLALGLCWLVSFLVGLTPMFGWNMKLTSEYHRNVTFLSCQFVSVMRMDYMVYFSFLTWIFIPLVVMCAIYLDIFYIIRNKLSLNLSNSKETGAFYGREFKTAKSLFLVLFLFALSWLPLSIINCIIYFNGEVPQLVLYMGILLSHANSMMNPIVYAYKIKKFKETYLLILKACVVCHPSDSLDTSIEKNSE", "assay": "cAMP accumulation assay", "format": "cell-based"}, "[5]": {"test_system": "LNCaP (human prostate carcinoma) cells", "assay": "[3H]-thymidine incorporation proliferation assay, LNCaP", "format": "cell-based", "conditions": "for effect on LNCaP proliferation: 24 h", "summary_of_the_method": "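LNCaP cells were kept in RPMI 1640 with 10% FBS, then serum-starved for 18 h and assayed as monolayers in RPMI with 1% FBS at 1.5 × 10^4 cells/ml. […] Assays ran 24 h, or 48 h for experiments with EHNA (10 μM). [3H]-thymidine (1 μCi) was added for the last 18 h, then cells were harvested and counted. Three experiments in triplicate.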"}, "HL-60": {"test_system": "HL-60", "conditions": "30 μM, in the presence of MRS1523 (10 μM) or MRS1220 (5 μM); cited from earlier work"}, "MOLT-4": {"test_system": "MOLT-4", "conditions": "30 μM, in the presence of MRS1523 (10 μM) or MRS1220 (5 μM); cited from earlier work"}, "[6]": {"conditions": "in the first 4 h, mostly in metabolized form; cited from earlier work"}, "rat A3R": {"target": "T2, rat A3R (Rattus norvegicus, UniProt P28647)", "T2 sequence (P28647 1-320)": "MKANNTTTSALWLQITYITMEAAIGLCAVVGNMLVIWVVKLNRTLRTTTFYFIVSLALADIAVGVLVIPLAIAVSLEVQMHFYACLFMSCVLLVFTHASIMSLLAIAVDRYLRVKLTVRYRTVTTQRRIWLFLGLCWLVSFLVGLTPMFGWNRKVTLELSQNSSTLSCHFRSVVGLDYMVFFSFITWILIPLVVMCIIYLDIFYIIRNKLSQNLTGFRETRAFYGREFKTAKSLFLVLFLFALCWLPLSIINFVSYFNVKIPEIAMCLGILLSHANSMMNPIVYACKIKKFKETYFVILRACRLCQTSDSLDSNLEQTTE", "assay": "Radioligand binding, [125I]-AB-MECA displacement on RBL-2H3 cell membranes"}, "LNCaP cells": {"test_system": "LNCaP cells", "assay": "LNCaP proliferation with IPA in the presence of A3R antagonist MRS1523", "format": "cell-based, human"}, "hA3R [7]": {"target": "T1, hA3R", "conditions": "cited from earlier work"}}, "data": [{"smiles": "CNC(=O)[C@H]1O[C@@H](n2cnc3c(NCc4cccc(I)c4)ncnc32)[C@H](O)[C@@H]1O", "note": "[IB-MECA]", "values": [{"measurement": "antiproliferative effect on breast cancer cell lines lacking A3R mRNA", "setting": "[1]", "result": "had antiproliferative effects"}, {"measurement": "tolerability", "setting": "[2]", "result": "tolerated very well"}]}, {"smiles": "CCCCCC[C@@H]([C@@H](C)O)n1cnc2c(N)ncnc21", "note": "(racemic) [EHNA]", "values": [{"measurement": "basal growth inhibition of N1S1 cells", "setting": "[3]; EHNA 10 μM alone, without adenosine", "result": 22, "unit": "%"}]}, {"smiles": "Nc1nc(Cl)nc2c1ncn2[C@@H]1O[C@H](CO)[C@@H](O)[C@H]1O", "note": "[2-chloro-adenosine]", "values": [{"measurement": "antiproliferative effect on breast cancer cell lines lacking A3R mRNA", "setting": "[1]", "result": "had antiproliferative effects"}]}, {"smiles": "Nc1ncnc2c1ncn2[C@@H]1O[C@H](CO)[C@@H](O)[C@H]1O", "note": "[1a, Adenosine]", "values": [{"measurement": "effect of ADA on the agonist's inhibition of cAMP production", "setting": "hA3R [4]; agonist 10 μM + ADA 0.8 IU/ml", "result": "abolished the effect"}, {"measurement": "inhibition of forskolin-stimulated cAMP production", "setting": "hA3R [4]; agonist at 10 μM", "result": "inhibited cAMP production to a similar extent"}, {"measurement": "antiproliferative effect on breast cancer cell lines lacking A3R mRNA", "setting": "[1]", "result": "had antiproliferative effects"}, {"measurement": "effect on LNCaP proliferation", "setting": "[5]; 25 μM", "result": "no effect"}, {"measurement": "effect of EHNA on the adenosine effect in LNCaP", "setting": "[5]; adenosine 25 μM + EHNA 10 μM, data not shown", "result": "did not increase the adenosine effect"}, {"measurement": "effect on N1S1 proliferation", "setting": "[3]; 25 μM", "result": "only a modest effect"}, {"measurement": "effect on N1S1 proliferation in the presence of EHNA", "setting": "[3]; adenosine 25 μM + EHNA 10 μM", "result": "almost full growth inhibition"}]}, {"smiles": "CNC(=O)[C@H]1O[C@@H](n2cnc3c(NCc4cccc(I)c4)nc(Cl)nc32)[C@H](O)[C@@H]1O", "note": "[Cl-IB-MECA, 2-chloro-N ^6-(3-iodobenzyl)adenosine-5′-N-methylcarboxamide]", "values": [{"measurement": "antiproliferative effect on breast cancer cell lines lacking A3R mRNA", "setting": "[1]", "result": "had antiproliferative effects"}, {"measurement": "growth of HL-60", "setting": "HL-60", "result": "inhibited growth"}, {"measurement": "effect on LNCaP proliferation", "setting": "[5]; 0.01–10 μM", "result": "inhibited proliferation"}, {"measurement": "effect on N1S1 proliferation", "setting": "[3]; 0.01–10 μM, 24 h", "result": "inhibited proliferation"}, {"measurement": "growth of MOLT-4", "setting": "MOLT-4", "result": "inhibited growth"}]}, {"smiles": "COc1ccccc1NC(=O)Nc1nc(-c2cccnc2)nc2ccccc12", "note": "[VUF5574]", "values": [{"measurement": "inhibition by the antagonist of cAMP modulation by adenosine, IPA and Cl-IB-MECA", "setting": "hA3R [4]; agonists 10 μM, VUF5574 1 μM or 10 μM", "result": "largely and significantly inhibited"}]}, {"smiles": "Nc1ncnc2c1ncn2[C@@H]1O[C@H](CO)C[C@H]1O", "note": "[3′-deoxyadenosine]", "values": [{"measurement": "antiproliferative effect on breast cancer cell lines lacking A3R mRNA", "setting": "[1]", "result": "had antiproliferative effects"}]}, {"smiles": "CC(C)=CCNc1ncnc2c1ncn2[C@@H]1O[C@H](CO)[C@@H](O)[C@H]1O", "note": "[1b, N^6-(2-isopentenyl)-adenosine]", "values": [{"measurement": "fraction excreted in urine", "setting": "[6]", "result": "more than 50%"}, {"measurement": "Ki", "setting": "rat A3R", "result": "4.69 ± 0.2", "unit": "µM"}]}, {"smiles": "CCCOC(=O)c1c(-c2ccccc2)nc(CC)c(C(=O)SCC)c1CCC", "note": "[MRS1523]", "values": [{"measurement": "blockade of the antiproliferative effect of IPA on LNCaP", "setting": "LNCaP cells; IPA 1 μM, MRS1523 0.01–1 μM", "result": "small, although still significant at higher concentrations"}, {"measurement": "blockade of the antiproliferative effect of IPA on LNCaP", "setting": "LNCaP cells; IPA 10 μM, MRS1523 0.01–1 μM", "result": "no effect"}, {"measurement": "blockade of the antiproliferative effect of IPA on LNCaP", "setting": "LNCaP cells; MRS1523 0.1 and 1 μM, IPA 0.01 and 0.1 μM", "result": "prevented the antiproliferative effect"}, {"measurement": "affinity for the hA3R compared to IPA", "setting": "hA3R [7]", "result": "approximately sixfold higher"}]}]}
